# Shown are actives, neighbours in structure and some others; about 3.6% of the full set was active somewhere.
# pPAFAH inh: inhibitors of human plasma PAF acetylhydrolase (pPAFAH). inhibition, % at 3.39 µM. recombinant pPAFAH, FP-rhodamine probe fluorescence polarization. 1.5% of 330,000 active. AID 463082. Q13093;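 active = inhibition above the mean inhibition across the screen plus 3 SD, cut at about 25% in these data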;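 note: inhibitors block binding of the rhodamine activity-based probe so polarization drops; 0% = enzyme with DMSO and 100% = wells lacking pPAFAH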
# Target sequence (Q13093 whole entry, looked up): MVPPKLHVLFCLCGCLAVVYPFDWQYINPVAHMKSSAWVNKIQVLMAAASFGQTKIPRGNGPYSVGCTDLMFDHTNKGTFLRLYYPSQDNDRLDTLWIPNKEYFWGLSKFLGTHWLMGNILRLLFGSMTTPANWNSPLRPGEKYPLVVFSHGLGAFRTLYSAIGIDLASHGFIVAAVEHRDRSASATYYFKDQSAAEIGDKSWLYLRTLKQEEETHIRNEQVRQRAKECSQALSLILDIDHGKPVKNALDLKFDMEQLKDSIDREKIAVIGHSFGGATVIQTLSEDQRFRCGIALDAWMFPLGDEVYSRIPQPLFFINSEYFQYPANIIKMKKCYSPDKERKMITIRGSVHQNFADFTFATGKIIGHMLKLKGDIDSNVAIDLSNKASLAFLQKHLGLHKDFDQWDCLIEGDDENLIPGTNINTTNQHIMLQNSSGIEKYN
# VIM-2 inh: blocks Pseudomonas aeruginosa VIM-2 metallo-beta-lactamase. 0.89% of 290,000 active. AID 1527. inhibition, % at 5.6 µM. purified VIM-2, nitrocefin hydrolysis, epi-absorbance fluorescence;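 active = inhibition above the mean of all tested compounds plus 3 SD, cutoff set per screening run, cut at about 7.5% in these data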;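 note: red hydrolysis product quenches plate fluorescence so inhibitors raise well fluorescence; 0% = enzyme with DMSO and 100% = DMSO without enzyme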
# IMP-1 inh-1: inhibitors of Pseudomonas aeruginosa IMP-1 metallo-beta-lactamase. purified IMP-1, nitrocefin hydrolysis, epi-absorbance fluorescence. inhibition, % at 5.6 µM. 0.45% of 290,000 active;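 active = inhibition above the mean plus 3 SD of all compounds in the same screening run, cut at about 4.5% in these data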;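 note: 0% = IMP-1 with DMSO and 100% = DMSO wells lacking enzyme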
#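 System: purified IMP-1; amount: IMP-1 0.2 nM before substrate addition; compound: single dose, 5.6 µM; times: 25 °C, 15 min preincubation, 25 min reaction; signal: Epi-absorbance via hydrolysed-nitrocefin quenching of white-plate fluorescence, 480/530 nm, EDTA stop; benchmarks: DMSO with and without IMP-1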
# PAFAH1B2 inh: blocks human PAF acetylhydrolase 1b catalytic subunit 2; P68402; recombinant PAFAH1B2, FP-rhodamine activity probe, fluorescence polarization; inhibition, % at 3.39 µM; 1.2% of 340,000 active; AID 492953;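 active = inhibition above the mean of all tested compounds plus 3 SD, cut at about 24% in these data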;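 note: 0% = enzyme with DMSO and 100% = wells lacking PAFAH1B2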
# PAFAH1B3 inh: inhibitors of human PAFAH1B3. Q15102. recombinant PAFAH1B3, FP-rhodamine probe, fluorescence polarization. inhibition, % at 3.39 µM. 0.28% of 340,000 active. AID 492972;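 active = inhibition above the screen-wide average of all tested compounds plus 3 SD, cut at about 25% in these data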;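 note: 0% = enzyme with DMSO only and 100% = wells lacking PAFAH1B3 protein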
# PAFAH2 FP inh: inhibitors of human PAFAH2. Q99487. recombinant PAFAH2, FP-rhodamine activity probe, fluorescence polarization. inhibition, % at 3.39 µM. 0.99% of 340,000 active;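 active = inhibition above the mean over all tested compounds plus 3 SD, cut at about 30% in these data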;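 note: inhibitors block probe labeling of enzyme so polarization drops; 0% = enzyme with DMSO and 100% = wells lacking PAFAH2 protein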
# IMP-1 inh-2: selectivity counter-screen for VIM-2 inhibitors: IMP-1 metallo-beta-lactamase inhibitors | purified IMP-1, nitrocefin hydrolysis, epi-absorbance fluorescence | 1,300 tested, under 10 active | inhibition, % at 5.6 µM | shares compounds with VIM-2 inh; call rule not given here;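 note: 0% = enzyme with vehicle and 100% = vehicle without enzyme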
# VIM-2 FRET inh: counter-screen for VIM-2 inhibitors: epi-absorbance artifacts via FRET; shares compounds with VIM-2 inh; purified VIM-2, CCF2 FRET substrate hydrolysis; inhibition, % at 5.6 µM; 23% of 1,300 active;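 active = inhibition above the mean of all tested compounds plus 3 SD, cut at about 19% in these data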;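 note: 0% = VIM-2 plus DMSO and 100% = no enzyme wells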
# TEM-1 inh: TEM-1 inhibition, counter-screen for VIM-2 inhibitors; inhibition, % at 5.6 µM; Purified TEM-1, nitrocefin hydrolysis, epi-absorbance fluorescence; shares compounds with VIM-2 inh; 3% of 1,300 active;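 active = inhibition above that campaign's mean inhibition plus 3 SD, cut at about 0.46% in these data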;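 note: 0% = TEM-1 with DMSO and 100% = TEM-1 with 100 µM potassium clavulanate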
# Target sequence (P62593 whole entry, looked up): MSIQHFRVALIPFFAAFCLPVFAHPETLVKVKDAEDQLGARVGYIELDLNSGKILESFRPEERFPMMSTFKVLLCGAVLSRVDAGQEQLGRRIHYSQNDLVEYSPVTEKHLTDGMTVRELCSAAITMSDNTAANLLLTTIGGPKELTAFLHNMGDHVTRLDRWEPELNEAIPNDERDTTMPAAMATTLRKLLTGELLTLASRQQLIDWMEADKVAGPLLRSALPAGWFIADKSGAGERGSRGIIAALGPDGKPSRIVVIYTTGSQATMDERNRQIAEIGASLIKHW
# VIM-2 inh conf: confirmation of P. aeruginosa VIM-2 metallo-beta-lactamase inhibitors; shares compounds with VIM-2 inh; purified VIM-2, nitrocefin hydrolysis, epi-absorbance; inhibition, % at 5.6 µM; 96% of 1,300 active; AID 2187;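 active = inhibition of the VIM-2 beta-lactamase enzyme above about 11% from the earlier first-round screen, limit read from the data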;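 note: 0% = VIM-2 with DMSO and 100% = buffer wells without enzyme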
# * hit, by the source's call; nt = no result given.
SMILES,pPAFAH inh,VIM-2 inh,IMP-1 inh-1,PAFAH1B2 inh,PAFAH1B3 inh,PAFAH2 FP inh,IMP-1 inh-2,VIM-2 FRET inh,TEM-1 inh,VIM-2 inh conf
O=C(O)CCC(=O)N1CCc2cc(S(=O)(=O)NC3CCCC3)ccc21,-1,2,0,6,10,-2,nt,nt,nt,nt
NC(=O)c1cnn2c(C(F)(F)F)cc(-c3ccc(F)cc3)nc12,-2,16*,1,1,8,-1,-5,-1,-8,16*
CCN1CCN(c2nn3c(=O)c4ccccc4nc3c3ccccc23)CC1,1,18*,-2,3,2,9,-2,4,-2,30*
CCn1nccc1C(=O)Nc1cc(Cl)ccc1Cl,8,1,0,7,5,5,nt,nt,nt,nt
CC(=O)N1CCN(S(=O)(=O)c2cccc(C(=O)NNC(=O)COc3ccc(F)cc3)c2)CC1,4,nt,nt,4,7,-2,nt,nt,nt,nt
Cc1nc2ccccc2c2oc(C(=O)N3CCN(C4CCCCC4)CC3)cc12,5,19*,-3,6,7,-4,-2,4,-6,38*
CN1CCN(C(=O)CSc2cc(=O)n(C)c3ccccc23)CC1,6,31*,-3,-2,1,11,-2,1,-5,49*
CCN1CCN(c2ccc(NC(=O)c3cccc(N4CCCC4=O)c3)cc2)CC1,2,17*,-2,-2,-1,5,-3,-3,-4,22*
O=[N+]([O-])c1c(NCCCO)cc(Sc2ccc(Cl)cc2)c2nonc12,-1,-1,-3,2,8,-1,nt,nt,nt,nt
CN1CCN(CCNC(=O)c2cc3c(=O)n(C)c4ccccc4c3n2C)CC1,5,21*,2,2,3,-4,-2,5,-5,33*
O=C(N/N=C/c1ccncc1)c1cccs1,3,-3,-2,4,2,0,nt,nt,nt,nt
CS(=O)(=O)c1cccc(C(=O)OCC(=O)NC(=O)Nc2ccccc2F)c1,-2,nt,nt,6,6,-1,nt,nt,nt,nt
O=C(N/N=C/c1cccc([N+](=O)[O-])c1)c1cccc2cc[nH]c12,1,-1,-2,-1,-6,-9,nt,nt,nt,nt
CN(C)c1ccc(/C=N/N(CCC(=O)NC(C)(C)C)C2=NS(=O)(=O)c3ccccc32)cc1,2,20*,-3,5,7,-2,-4,-1,-7,4
CCC(=O)OCC(=O)Nc1cc([N+](=O)[O-])ccc1OC,4,-2,-4,0,1,-3,nt,nt,nt,nt
Cc1nn(Cc2noc(C(=O)NC3CCC(C)CC3)n2)c(C)c1Br (configuration not stated),2,1,-1,3,3,-3,nt,nt,nt,nt
COc1ccc(N2C(=O)N3[C@@H]4c5ccccc5OC[C@@H]4[C@@H](c4ccccc4)[C@@]3(C)C2=O)cc1,2,nt,nt,1,4,2,nt,nt,nt,nt
NC(=S)NN=C1c2cc(OCCN3CCOCC3)ccc2-c2ccc(OCCN3CCOCC3)cc21,9,59*,-3,4,9,-4,-3,-3,-11,71*
CCOc1cccc(C(=O)NC(=S)Nc2ccc(N3CCN(CC)CC3)cc2)c1,7,45*,-1,7,7,2,-4,-4,-8,77*
C[C@H]1COC(=O)[C@@H](Cc2ccc(F)cc2)C/C=C\C[C@H](CC(=O)N(CCO)Cc2ccccc2)C(=O)N1,3,nt,nt,19,8,3,nt,nt,nt,nt
CCOC(=O)C1(Cc2ccccc2)C(=O)N(CCCN(C)C)c2ccccc21 (configuration not stated),-1,nt,nt,nt,nt,nt,nt,nt,nt,nt
Cc1ccc(CNc2c(C=O)c(=O)[nH]c3ccccc23)cc1,6,14*,-3,11,3,5,-3,31*,-5,21*
Cc1cc(C)c2nc(-c3cccc(Cl)c3)c(C)c(C(=O)N3CCOCC3)c2c1,0,-2,-4,5,5,0,nt,nt,nt,nt
NC(N)=Nc1nc(-c2ccccc2)c2ccccc2n1,-6,14*,-3,5,5,-1,-3,-6,-4,27*
Cc1cc(=O)oc2c3c(cc(OCC(=O)N4CCC[C@H]4C(=O)O)c12)OC(C)(C)CC3,4,26*,-2,7,14,14,-3,46*,-3,29*
SMILES,pPAFAH inh,VIM-2 inh,IMP-1 inh-1,PAFAH1B2 inh,PAFAH1B3 inh,PAFAH2 FP inh,IMP-1 inh-2,VIM-2 FRET inh,TEM-1 inh,VIM-2 inh conf
O=C(N/N=C/C(Br)=C/c1ccccc1)c1ccncc1,-3,-1,-1,3,1,3,nt,nt,nt,nt
COc1ccc(NC(=O)COc2cccc3c2CCN(Cc2cccnc2)C3=O)c(OC)c1,6,14*,0,-7,2,3,-2,-5,-5,23*
O=C(Cc1ccccc1)NCCc1ccc(Cl)cc1Cl,-6,1,-2,4,6,3,nt,nt,nt,nt
O=C(Nc1ccccc1)c1ccc(Nc2c([N+](=O)[O-])cc([N+](=O)[O-])c3ccccc23)cc1,-4,-1,-1,-1,-7,11,nt,nt,nt,nt
Cc1ccc(O)c(NC(=S)NC(=O)/C=C/c2ccccc2)c1,-2,-2,-2,-4,2,3,nt,nt,nt,nt
O=C(CSc1ccccc1Cl)c1ccco1,4,1,-3,0,10,8,nt,nt,nt,nt
CCN(CC)CCNC(=O)c1ccc2c(c1NCCO)C(=O)c1ccccc1C2=O,-3,14*,-1,nt,nt,nt,-5,2,-8,20*
Cc1c(CC(=O)O)c(=O)oc2c(C)c3occ(-c4ccccc4)c3cc12,2,15*,1,11,15,-1,1,2,-10,21*
COc1ccc(C(=O)O)cc1S(=O)(=O)Nc1ccc(N2CCCCC2)cc1,0,nt,nt,5,7,3,nt,nt,nt,nt
COc1ccc(-c2n[nH]c(=S)n2-c2ccc3c(c2)OCCO3)cc1,0,13*,-5,2,1,2,-3,34*,-8,19*
C=CCN(CC=C)Cc1c(O)ccc2c1oc(=O)c1ccccc12,6,17*,-2,-1,11,16,-3,-21,-5,44*
CSc1ccc(C(=O)NCC(c2ccco2)N(C)C)cc1[N+](=O)[O-] (configuration not stated),2,-1,0,5,-5,-2,nt,nt,nt,nt
Cc1ccn2c(=O)nc(SCC(=O)NC3CCCC3)nc2c1,9,nt,nt,-3,6,7,nt,nt,nt,nt

# Compound activity: PubChem BioAssay, The Scripps Research Institute Molecular Screening Center
